Assay outcomes from PubChem.
NPY-Y2 PAM-ag: NPY-Y2 potentiators or agonists, primary screen, cell-based | activation, % at 3.6 µM | 220,000 tested, 0.45% active | cells expressing NPY-Y2, potentiator/agonist read-out | AID 1359, 2008 | Neuropeptide Y receptor type 2 (Homo sapiens), P49146; in the data active means activation above about 27%;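 further: cells stimulated with NPY near EC25 plus isoproterenol at EC100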
NPY Y2 blocker: NPY-Y2 receptor antagonists, primary screen, cell-based | 140,000 tested, 0.99% active | inhibition, % at 2.7 µM | Neuropeptide Y receptor type 2 (Homo sapiens), P49146 | NPY-Y2 expressing cells, antagonist mode; in the data active means inhibition above about 17%
MDM2 E3 inh: MDM2-luciferase reporter signal enhancers, primary screen, MDM2 E3 ligase inhibitor project, cell-based, luminescence, 1536-well; cell-based MDM2 ubiquitination luciferase reporter, 2 h; 0 = plate control, 100 = twice control, blank-subtracted; signal enhancement, % at 5 µM; 210,000 tested, 0.11% active; AID 1230, 2008;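 active means signal enhancement of 30% or more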;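 further: luminescence tracks abundance of the self-degrading MDM2-luciferase fusion protein; higher signal means inhibition of MDM2 E3 ligase activity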
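System: stable MDM2–luciferase fusion reporter cells / Input: 2000 cells seeded into each well / Schedule: 4 h settle plus 2 h compound, 37 °C / Compound: single-point 5 µM / Buffer or medium: cells held in DMEM / Benchmarks: control and blank well means / Evaluation: percent signal gain over controls, blank-subtracted / Measured by: luciferase luminescence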
NPY-Y1 antag: NPY-Y1 receptor antagonists, primary screen, cell-based; Neuropeptide Y receptor type 1 (Homo sapiens), P25929; HEK293-CNG Y1 cells, membrane potential fluorescence; NPY at EC95, then isoproterenol; inhibition, % at 3.6 µM; 200,000 tested, 1% active; AID 1040, 2008;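 active means inhibition above the campaign mean inhibition of all tested compounds plus 3 SD, cut at about 20% in these data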
Target sequence (P25929 whole entry, looked up): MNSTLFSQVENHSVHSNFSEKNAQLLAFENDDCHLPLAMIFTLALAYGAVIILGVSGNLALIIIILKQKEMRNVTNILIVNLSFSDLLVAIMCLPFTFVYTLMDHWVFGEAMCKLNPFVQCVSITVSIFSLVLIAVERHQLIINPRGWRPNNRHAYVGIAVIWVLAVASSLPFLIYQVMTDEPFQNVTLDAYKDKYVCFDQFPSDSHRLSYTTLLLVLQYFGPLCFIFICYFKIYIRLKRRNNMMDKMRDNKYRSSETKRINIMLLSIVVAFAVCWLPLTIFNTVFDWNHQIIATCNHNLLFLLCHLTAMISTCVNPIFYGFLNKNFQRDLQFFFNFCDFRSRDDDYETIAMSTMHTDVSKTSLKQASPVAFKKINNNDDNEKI
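Assay system: HEK293 cells with Y1 receptor plus CNG channel | Probe or stimulus: NPY (25 nM), isoproterenol (1 µM), Ro 20-1724 (25 µM) | Timing: Compound incubation 1 h at room temperature, readout 45 min post-stimulation | Measured by: Membrane-potential fluorescent dye readout | Benchmarks: High control isoproterenol alone, low control NPY with isoproterenol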
Measles CPE: compounds protecting cells from measles virus cytopathic effect, primary screen, measles RdRp inhibitor project, single point, MLSMR library, absorbance; 140,000 tested, 1.5% active; protection (pct of control), % at 4 µM; Measles virus-infected cells, CPE protection; AID 841, 2007; in the data active means protection mostly above about 24%, no sharp cut-off; inactive means mostly below about 26%
NPY1 pot ag: NPY-Y1 receptor potentiators or agonists, primary screen, cell-based | NPY-Y1 expressing cells, potentiator/agonist activation | activation, % at 3.6 µM | 220,000 tested, 0.37% active | AID 1304, 2008; in the data active means activation above about 33%, passing the limit was not always enough;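 further: cells stimulated with NPY at EC10 then isoproterenol at EC100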
Hits are given with their value; - = inactive; . = no result given. This is a sample that favours compounds with a hit; in the whole collection about 2.8% have one here.

SMILES	NPY-Y2 PAM-ag	NPY Y2 blocker	MDM2 E3 inh	NPY-Y1 antag	Measles CPE	NPY1 pot ag
C/C(=N\O)C(C)Oc1ccc(Cl)cc1 (stereo unspecified)	-	.	-	-	.	-
O=C1CC(=C(c2ccccc2)c2ccccc2)C(=O)N1CCCN1CCN(c2cccc(Cl)c2)CC1	62	-	-	-	-	75
CCc1nc(Nc2ccc3c(c2)OCO3)c2oc3ccccc3c2n1	-	-	-	-	57.0	-
Cc1ccc(-n2c(C)cc(C3=NNC(=NC4CC4)SC3)c2C)cc1C	-	-	-	-	74.0	-
CCCCCCCCCSc1n[nH]c(N)n1	-	-	-	-	59.9	-
Cc1ccc(-c2nnn(CC(=O)Nc3ccccc3-c3ccccc3)n2)c(-n2cnnn2)c1	-	-	-	-	42	-
O=C(O)CCCNC1=NCCC1	-	-	-	42	-	-
CC(=O)NCC(=O)N1CCCC(C(=O)c2ccc(Oc3ccccc3)cc2)C1 (stereo unspecified)	-	.	-	-	.	-
COc1ccc(-c2c3c(=O)n(C)c(=O)n(C)c3cn2-c2cc(OC)ccc2OC)cc1	-	-	-	21	-	-
COc1cccc(C(=O)NCC(=O)OCc2ccc(F)cc2Cl)c1	-	-	-	-	-	-
Cc1cc(OCc2ccc(F)cc2)nc(-c2ccccc2O)n1	-	-	-	-	32.5	-
COC(=O)C1CCN(C(=O)c2sc3nc(-c4ccc(F)cc4)cn3c2C)CC1	-	-	-	-	39.4	-
OC1(c2ccccc2F)CCN(Cc2nnc(-c3ccccc3)o2)CC1	-	-	-	-	81	-
CCc1nc(N2CCCCC2)c2oc3ccccc3c2n1	-	-	-	-	-	-
Cc1cc(N(CCO)CCO)ccc1N=Nc1cc(F)ccc1F	69	.	-	-	.	62
O=S(=O)(NCc1ccc2c(c1)OCO2)c1ccc2oc3ccccc3c2c1	-	19.3	.	21.2	.	-
O=c1c2cccnc2[nH]c(=S)n1CCCN1CCN(c2ccc(F)cc2)CC1	-	-	-	-	-	-
N#Cc1c(Nc2ccc(F)cc2)sc(C(=O)c2ccccc2)c1N	-	-	-	-	-	-
N#CC1=C(N)Oc2n[nH]c(-c3ccncc3)c2C1c1ccsc1 (stereo unspecified)	-	-	-	-	-	-
CCN1CNC(=S)N(C(C)c2ccccc2)C1 (stereo unspecified)	-	-	-	-	-	-
Cc1ccc2nc(Cl)c(/C=N/NC(=O)[C@H]3C[C@@H]3c3ccccc3)cc2c1	-	-	-	-	-	-
O=C(O)c1ccc2c(c1)N(Cc1ccccc1F)C(=O)c1ccccc1S2=O (stereo unspecified)	-	-	71	-	-	-
COc1ccc(-c2csc(NC(=O)c3ccccc3NS(=O)(=O)c3ccc(F)c(F)c3)n2)cc1	93.9	.	-	-	.	69.8
COc1ccc(/C(C)=N/NC(=O)Cn2nc([N+](=O)[O-])cc2C)cc1	-	.	-	.	.	-
Cc1ccc(C#CC[N+]2(C)CCCCC2)cc1	-	.	-	.	.	-
SMILES	NPY-Y2 PAM-ag	NPY Y2 blocker	MDM2 E3 inh	NPY-Y1 antag	Measles CPE	NPY1 pot ag
CCCC(=O)N(CCN(Cc1ccccc1)C(=O)CCC)Cc1ccccc1	-	24.7	-	55.9	-	-
COc1ccc(C2CC23N=C(c2ccccc2)OC3=O)cc1 (stereo unspecified)	-	-	-	-	43	-
O=C(COC(=O)c1n[nH]c2ccccc12)Nc1cccc(S(=O)(=O)N2CCOCC2)c1	-	.	-	-	.	-
CC1CCCC(n2c(=S)[nH]c3ccccc3c2=O)C1C (stereo unspecified)	-	-	-	-	32.3	-
CCN(CC)S(=O)(=O)c1ccc(/C=C/C(=O)OCC(=O)Nc2ccc(S(N)(=O)=O)cc2)cc1	-	-	-	-	28	-
Cc1nn(-c2ccccn2)c2c1C(c1c(F)cccc1Cl)C1=C(N2)c2ccccc2C1=O (stereo unspecified)	-	-	-	-	-	-
Cc1cc2ncn(C(=O)c3ccc4c(c3)OCO4)c2cc1C	-	-	-	-	-	-
Cc1cccc(NC(=O)c2cc(-c3ccc(C)s3)nc3ccccc23)n1	-	23	-	28	-	-
Cc1ccc(OCC(O)Cn2c(=N)n(CCN3CCCCC3)c3ccccc32)cc1 (stereo unspecified)	-	46.1	-	61.6	-	-
Cc1cccc(C)c1NC(=O)CN(C)C(C)C(=O)Nc1ccccc1-c1ccccc1 (stereo unspecified)	-	.	-	-	.	-
O=C(c1ccc(Cl)cc1)N1CCCCC(Sc2nnc(-c3ccc4c(c3)OCO4)o2)C1=O (stereo unspecified)	-	-	-	-	39	-
COc1cc(/C=N/NC(=O)COc2ccc(-n3cnnn3)cc2)ccc1OCC(N)=O	-	.	-	.	.	-
Fc1ccc(C(c2nnnn2CCc2ccccc2)N2CCCc3ccccc32)cc1 (stereo unspecified)	-	38	-	27	-	-
COc1ccc(CNC(=S)Nc2cccc(C)c2)cc1	-	-	-	-	40	-
O=C(CSc1cccc2cccnc12)N/N=C/c1ccc(O)cc1	-	.	-	.	.	-
CCC(C)(C(=O)NC1CCCCC1)N(Cc1cccs1)C(=O)Cc1cccs1 (stereo unspecified)	-	39	-	59	-	-
CCOC(=O)Cc1c(C)nc2c(-c3ccc(Cl)cc3)c[nH]n2c1=O	-	-	.	-	-	-
CC(C)(C)n1nnnc1C(c1cccnc1)N1CCN(c2ccccc2)CC1 (stereo unspecified)	-	-	-	-	-	-
CCc1nc(N[C@H](C(=O)O)C(C)C)c2oc3ccccc3c2n1	-	.	-	.	.	-
CCOc1ccc(NC(=O)C(C)Oc2ccccc2C(=O)Nc2ccc(C)c(Cl)c2)cc1 (stereo unspecified)	-	-	-	-	-	-
CC(C)c1ccc(OCC(=O)Nc2ccc(OC(F)(F)F)cc2)cc1	-	-	-	-	34.5	-
COc1ccc(C(C(=O)NC2CCCC2)N(Cc2ccccc2)C(=O)c2nsc(Cl)c2Cl)cc1 (stereo unspecified)	-	28	-	36	-	-
N#Cc1c(Cl)nsc1NC(=O)c1ccccc1	-	.	-	-	.	-
O=C(c1ccccc1)c1ccc2nc(-c3ccco3)c(-c3ccco3)nc2c1	-	.	-	-	.	-
COc1cc(/C=N/OCC(=O)NC23CC4CC(CC(C4)C2)C3)ccc1OCc1ccccc1	-	-	-	-	49	-
COc1ccc(/C=N/n2c(N)c(S(=O)(=O)c3cccs3)c3nc4ccccc4nc32)cc1OC	-	-	-	-	32.4	-
O=C(COc1ccc(Br)cc1)N1CCN(c2ccccc2)CC1	-	-	-	-	35	-
Cc1ccc(C(=O)NC(C)c2ccccc2)o1 (stereo unspecified)	-	-	.	-	34	-
FC(F)(Cl)c1nnc2ccc(Sc3ccccn3)nn12	-	.	-	-	.	-
